Our source for the pKb, Relaxation and pKi values is ChEMBL document CHEMBL1131384, “Synthesis and structure-activity relationships of potent and orally active 5-HT4 receptor antagonists: indazole and benzimidazolone derivatives” (J Med Chem, 1998).

The target in test [1] is Serotonin 2 (5-HT2) receptor (Rattus norvegicus) (UniProt P30994+P08909+P14842). The test is described as follows: Binding affinity against 5-hydroxytryptamine 2 receptor in serotonin-induced contraction of the rat aorta. Format: tissue-based.
Test [2] deals with 5-hydroxytryptamine receptor 4 (Rattus norvegicus) (UniProt Q62758). Put plainly: Antagonistic activity by ability to block serotonin induced relaxation (mediated by activation of 5-hydroxytryptamine 4 receptor) in carbamylcholine (10e-6 M) contracted esophagus at a concentration of 10e-6 M. Format: functional, tissue-based. In outline: (§1)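 Isolated rat esophagus precontracted with carbamylcholine (10^-6 M). Tissue was challenged with serotonin (1 µM) in the presence of the antagonist at a given concentration or of vehicle. Relaxation was recorded as % relaxation to 10^-6 M 5-HT, given as mean ± SEM with the number of determinations.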

For test [3], the target named is T1, Adrenergic receptor alpha-1 (Rattus norvegicus) (UniProt P15823+P23944+P43140). Put plainly: Binding affinity for Alpha-1 adrenergic receptor in rat aorta determined by block of norepinephrine induced contraction of rat aorta. Format: tissue-based.
The target of test [4] is 5-hydroxytryptamine receptor 4 (Rattus norvegicus) (UniProt Q62758). Put plainly: Antagonistic activity by ability to block serotonin induced relaxation (mediated by activation of 5-hydroxytryptamine 4 receptor) in carbamylcholine (10e-6 M) contracted esophagus at a concentration of 10e-7 M. Format: functional, tissue-based. In outline: as §1
Test [5] shares this target. Put plainly: Antagonistic activity evaluated by ability to block serotonin induced relaxation via 5-hydroxytryptamine 4 receptor) in carbamylcholine (10e-6 M) contracted esophagus at a concentration of 0.1 mg/kg (p.o.). In kind it is functional, organism-based. On the set-up: dose 0.1 mg/kg. The procedure, abridged:
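Rats were dosed with the antagonist by oral gavage. Esophagus was removed 3 h after dosing and challenged ex vivo with serotonin. Read-out was % relaxation of the carbamylcholine-contracted tissue to 10^-6 M 5-HT, given as mean ± SEM with the number of determinations.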

The target of test [6] is Serotonin 3 (5-HT3) receptor (Homo sapiens) (UniProt P46098+A5X5Y0+O95264+Q70Z44+Q8WXA8). Put plainly: The compound was tested for binding affinity against 5-hydroxytryptamine 3 receptor in guinea pig ileum. Format: tissue-based. Particulars: Cavia porcellus, target entry is the homologue from another species.
The target in test [7] is T1, Adrenergic receptor alpha-1 (Rattus norvegicus). The test is described as follows: Affinity for the alpha-1 adrenergic receptor determined by the displacement of [3H]prazosin from rat whole brain tissue. In kind it is tissue-based. In general terms: Displacement assays read how much labelled ligand stays bound in the presence of the test substance.
The target of test [8] is 5-hydroxytryptamine receptor 4 (Rattus norvegicus) (UniProt Q62758). Put plainly: Antagonistic activity evaluated by ability to block serotonin induced relaxation (mediated by activation of 5-hydroxytryptamine 4 receptor) in carbamylcholine (10e-6 M) contracted esophagus at a concentration of 10e-5 M. Format: functional, tissue-based. In outline: as §1
For test [9] the target is unchanged. The test is described as follows: Antagonistic activity evaluated by ability to block serotonin induced relaxation (mediated by activation of 5-hydroxytryptamine 4 receptor) in carbamylcholine (10e-6 M) contracted esophagus at a concentration of 10e-8 M. In kind it is functional, tissue-based. The procedure, abridged: as §1
Test [10] has the same target. The test is described as follows: Antagonistic activity evaluated by ability to block serotonin induced relaxation (via 5-hydroxytryptamine 4 receptor) in carbamylcholine (10e-6 M) contracted esophagus at a concentration of 3*10e-8 M. Format: functional. In outline: (§2)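 Isolated rat esophagus precontracted with carbamylcholine (10^-6 M), then challenged with serotonin (1 μM) in the presence of antagonist at the stated concentration or vehicle. Read-out is % relaxation to serotonin, given as mean ± SEM with the number of determinations.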

The target is the same in test [11]. Put plainly: Antagonistic activity of compound was evaluated by ability to block serotonin induced relaxation (mediated by activation of 5-hydroxytryptamine 4 receptor) in carbamylcholine (10e-6 M) contracted esophagus at a concentration of 10e-7 M. In kind it is functional. In outline: as §2
Test [12] has the same target. Put plainly: Antagonistic activity of compound was evaluated by ability to block serotonin induced relaxation (mediated by activation of 5-hydroxytryptamine 4 receptor) in carbamylcholine (10e-6 M) contracted esophagus at a concentration of 3*10e-7 M. In kind it is functional. The procedure, abridged:
as §2

5-hydroxytryptamine receptor 4 (Rattus norvegicus), sequence (Q62758 whole entry): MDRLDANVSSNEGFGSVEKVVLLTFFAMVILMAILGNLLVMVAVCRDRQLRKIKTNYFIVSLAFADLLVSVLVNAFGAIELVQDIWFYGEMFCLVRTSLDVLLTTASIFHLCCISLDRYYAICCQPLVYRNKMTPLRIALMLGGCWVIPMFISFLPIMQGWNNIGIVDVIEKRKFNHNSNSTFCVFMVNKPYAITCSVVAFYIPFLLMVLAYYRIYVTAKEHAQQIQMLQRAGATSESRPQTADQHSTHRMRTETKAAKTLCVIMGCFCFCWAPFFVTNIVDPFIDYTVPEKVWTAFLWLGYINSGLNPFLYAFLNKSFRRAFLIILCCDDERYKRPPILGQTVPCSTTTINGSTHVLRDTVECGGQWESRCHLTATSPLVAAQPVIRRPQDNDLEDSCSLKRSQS
Serotonin 2 (5-HT2) receptor (Rattus norvegicus), sequence (P08909 whole entry, looked up): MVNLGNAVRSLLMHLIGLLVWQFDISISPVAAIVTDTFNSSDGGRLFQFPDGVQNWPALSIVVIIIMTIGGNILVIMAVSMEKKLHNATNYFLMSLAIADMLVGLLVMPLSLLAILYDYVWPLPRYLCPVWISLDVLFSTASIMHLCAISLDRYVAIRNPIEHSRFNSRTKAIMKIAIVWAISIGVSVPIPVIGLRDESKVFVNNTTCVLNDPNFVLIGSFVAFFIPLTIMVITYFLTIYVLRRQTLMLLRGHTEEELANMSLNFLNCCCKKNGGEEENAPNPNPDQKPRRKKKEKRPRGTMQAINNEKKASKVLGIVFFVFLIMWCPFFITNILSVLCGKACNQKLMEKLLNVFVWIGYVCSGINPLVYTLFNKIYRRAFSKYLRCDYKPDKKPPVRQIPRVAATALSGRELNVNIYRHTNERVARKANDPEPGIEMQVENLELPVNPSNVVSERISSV
Serotonin 2 (5-HT2) receptor (Rattus norvegicus), sequence (P14842 whole entry, looked up): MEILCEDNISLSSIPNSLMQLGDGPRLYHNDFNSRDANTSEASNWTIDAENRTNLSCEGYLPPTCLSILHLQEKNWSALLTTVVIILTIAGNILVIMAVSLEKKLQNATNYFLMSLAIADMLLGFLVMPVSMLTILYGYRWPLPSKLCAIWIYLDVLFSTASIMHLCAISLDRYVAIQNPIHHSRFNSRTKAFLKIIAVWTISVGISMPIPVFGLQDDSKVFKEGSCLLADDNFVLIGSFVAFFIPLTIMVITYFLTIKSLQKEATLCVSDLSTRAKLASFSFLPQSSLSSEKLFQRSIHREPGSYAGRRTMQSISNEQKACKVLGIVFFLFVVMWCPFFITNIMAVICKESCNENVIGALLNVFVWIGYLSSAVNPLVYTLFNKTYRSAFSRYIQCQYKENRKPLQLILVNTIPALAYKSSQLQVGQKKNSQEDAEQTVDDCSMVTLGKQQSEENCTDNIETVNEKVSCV
Serotonin 2 (5-HT2) receptor (Rattus norvegicus), sequence (P30994 whole entry, looked up): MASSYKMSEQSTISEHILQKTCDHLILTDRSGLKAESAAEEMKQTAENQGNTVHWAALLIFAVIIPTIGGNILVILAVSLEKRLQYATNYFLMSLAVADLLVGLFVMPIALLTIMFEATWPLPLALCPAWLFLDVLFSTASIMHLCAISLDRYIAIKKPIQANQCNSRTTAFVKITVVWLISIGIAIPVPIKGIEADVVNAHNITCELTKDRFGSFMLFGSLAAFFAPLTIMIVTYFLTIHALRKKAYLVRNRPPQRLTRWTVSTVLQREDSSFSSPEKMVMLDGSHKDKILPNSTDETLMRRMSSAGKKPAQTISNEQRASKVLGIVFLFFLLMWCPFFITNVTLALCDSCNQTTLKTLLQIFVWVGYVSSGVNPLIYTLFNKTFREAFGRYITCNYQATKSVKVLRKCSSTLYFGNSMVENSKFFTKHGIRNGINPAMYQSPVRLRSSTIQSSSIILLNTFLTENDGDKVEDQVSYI

Consider `CC(C)n1nc(C(=O)NC2CCN(CCN3C(=O)c4ccccc4C3=O)CC2)c2ccccc21`, for which the negative logarithm of the Kb (pKb) (usually −log10 of the Kb, conventionally taken in molar units) in test [1] was under 5. Besides, the Relaxation in test [2] came out at 7.5%.
On to `CC(C)n1nc(C(=O)NCCN2CCCCC2)c2ccccc21`, for which the negative-log Kb (pKb) is 4.9 in test [3], under 5 in test [1] and 5.8 in test [6]. The Relaxation in test [4] was 22%; in test [5], 38%; in [8] it was 6.6%. For the same compound, the pKi (commonly −log10 of the Ki, conventionally taken in molar units) in test [7] came out at 4.8.
`CN1C2CCCC1CC(NC(=O)c1nn(C)c3ccccc13)C2` (stereo not given) came in with a Relaxation in [8] of 21%.
Take `CC(C)n1nc(C(=O)NCCN2CCC(NC(=O)C34C[C@H]5C[C@@H](C3)C[C@@H](C4)C5)CC2)c2ccccc21`: the Relaxation in [9] was determined as 48.1%; in test [10], 23.2%; in test [4] it was 11%; in test [5] it was 27%. In [7], this compound registered a pKi of 4.3.
As to `CC(C)n1c(=O)n(C(=O)NC2CC3CCC(C2)N3C)c2ccccc21` (stereo not given), the Relaxation in test [9] was 55%; in [10], 13.8%; in test [2] it was 2.7%. In test [6], the negative logarithm of the Kb (pKb) was determined as 7.5.
As for `COc1cc(N)c(Cl)cc1C(=O)NC1CCN(CCCOc2ccc(F)cc2)CC1OC` (stereo not given), the pKb was found to be 6.7 in [3] and 7.89 in test [1]. Moreover, the figures for the Relaxation in test [8] and in [2] were 20.3% and 7%, respectively.
As to `CN1[C@@H]2CC[C@H]1C[C@@H](OC(=O)c1c[nH]c3ccccc13)C2`, the Relaxation is 26.4% in test [8] and 33.9% in [2].
`CC(C)n1nc(C(=O)NC2CC3CCC(C2)N3C)c2ccccc21` (stereo not given): the Relaxation in [9] was determined as 43.2%; in test [11], 9%; in test [2] it was 8%.
As for `CC(C)n1nc(C(=O)NC2CCN(CCCOc3ccc(F)cc3)CC2)c2ccccc21`, the pKb in [3] worked out at 6.7; in test [1], 6.8. The Relaxation is 36% in [10], 15.7% in test [4] and 7.5% in [2]. In test [7], the pKi came to 7.69.
In the case of `CN1[C@@H]2CC[C@H]1C[C@@H](NC(=O)c1cc(Cl)cc3c1OC(C)(C)C3)C2`, the negative-log Kb (pKb) in test [6] was 8.78. For the same compound, the Relaxation in test [8] was determined as 22.2%; in test [2], 37%.
Turning to `COc1cc(N)c(Cl)cc1C(=O)NC1CC2CCC(C1)N2C` (stereo not given), the Relaxation in [8] came to 2.8%; in test [2] it was 5.4%.
On to `CC(C)n1nc(C(=O)NCCCN2CCCCC2)c2ccccc21`, for which the Relaxation came out at 27.3% in test [4], 15% in test [5], 6.3% in test [2] and 14.3% in [12]. The negative-log Ki (pKi) in test [7] is under 4.5.
`CN1C2CCC1CC(NC(=O)c1n[nH]c3ccccc13)C2` (stereo not given) displayed a Relaxation in [8] of 50.5%.
Regarding `CC(C)n1nc(C(=O)NC2CCN(Cc3ccccc3)CC2)c2ccccc21`, the pKb in test [3] was under 5; in [1], 5.5. In addition, the Relaxation in test [9] came to 38.5%; in test [10] it was 23.3%; in test [4], 24.5%; in test [2], 3.85%. The compound further showed a pKi in test [7] of under 4.
Compound `CN1C2CCC1CC(NC(=O)c1cccc3ccccc13)C2` (stereo not given) displayed a Relaxation in test [8] of 76.5%.
On to `CC(C)n1nc(C(=O)NC2CCN(C)CC2)c2ccccc21`, for which, in test [10], the Relaxation is 37.3%. Moreover, in [6], the pKb was 6.3.
